Data taken from ChEMBL document CHEMBL5712884, “S-Adenosyl-L-methionine-competitive inhibitors of the histone methyltransferase EZH2 induce autophagy and enhance drug sensitivity in cancer cells” (Anticancer Drugs, 2015).
Calls of active or inactive are those of the source. The rule behind the calls is not given here.

What was measured:
MDA-MB-231 [1] = test: Induction of autophagy in human MDA-MB-231 cells assessed as reduction in expression of p62 at 20 umol/L incubated for 24 hrs by Western blot analysis; assay type: functional, cell-based; details: dose 20.0 µmol/L
HepG2 [2] = test: Cytotoxicity against human HepG2 cells assessed as effect on cell viability after 72 hrs by MTT analysis; assay type: functional, cell-based
Method in brief: (§1)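 Cells in DMEM with 10% FBS at 37°C, 5% CO2, plated in 96-well plates and drug-treated for 72 h. MTT 0.5 mg/ml added for 4 h, formazan dissolved in DMSO, absorbance read at 550 nm. Means and SDs; Student's t-test.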

MDA-MB-231 [3] = test: Cytotoxicity against human MDA-MB-231 cells assessed as reduction in cell viability at >5 umol/L after 72 hrs by MTT analysis; assay type: functional, cell-based; details: dose > 5.0 µmol/L; method in brief: as §1
HepG2 [4] = test: Potentiation of sorafenib-induced anticancer activity in human HepG2 cells at 10 umol/L measured after 72 hrs by MTT assay; assay type: functional, cell-based; details: dose 10.0 µmol/L
Method in brief: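 HepG2 cells given a range of sorafenib doses, with or without 10 μmol/l compound, for 72 h. Viability by MTT (0.5 mg/ml, 4 h, DMSO, A550). Student's t-test against untreated cells.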

MDA-MB-231 [5] = test: Induction of autophagy in human MDA-MB-231 cells assessed as induction of LC3-II accumulation at 10 to 20 umol/L incubated for 24 hrs by Western blot analysis; assay type: functional, cell-based; details: dose 10-20 µmol/L
HepG2 [6] = test: […] in human HepG2 cells assessed as induction of LC3-II accumulation at 10 to 20 umol/L measured after 24 hrs by Western blot analysis; assay type: functional, cell-based; details: dose 10-20 µmol/L
Method in brief: (§2)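 A549 and HepG2 cells drug-treated with or without bafilomycin A1. Lysates made in Tris pH 7.5/NP-40 buffer with protease and phosphatase inhibitors, 25–50 μg run on 7–12% SDS-PAGE, probed for LC3B, ECL detection.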

[7] = target: Histone-lysine N-methyltransferase EZH2 (Homo sapiens) (UniProt Q15910); test: Inhibition of EZH2 in human HepG2 cells assessed as reduction in H3K27-me3 level at 20 umol/L incubated for 72 hrs by Western blot analysis; assay type: cell-based; details: dose 20.0 µmol/L
MDA-MB-231 [8] = test: Induction of autophagy in human MDA-MB-231 cells assessed as change in total LAMP2 expression at 20 umol/L measured after 24 hrs by Western blot analysis; assay type: toxicity, cell-based; details: mda-mb-231, 24 h, 20 µM, dose 20 µmol/L
HepG2 [9] = test: Cytotoxicity against human HepG2 cells assessed as effect on cell viability incubated for 72 hrs by MTT analysis; assay type: functional, cell-based; method in brief: as §1
HepG2 [10] = test: Potentiation of sorafenib-induced anticancer activity in human HepG2 cells assessed as increase in cleaved PARP expression at 10 umol/L measured after 72 hrs by Western blot analysis; assay type: functional, cell-based; details: dose 10.0 µmol/L
Method in brief: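 HepG2 cells given 5 μmol/l sorafenib, with or without 10 μmol/l compound, for 72 h. Whole-cell lysates immunoblotted for PARP1, LC3B and β-actin.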

A549 [11] = test: […] in human A549 cells assessed as induction of LC3-II accumulation at 10 to 20 umol/L measured after 24 hrs in presence of bafilomycin A1 by Western blot analysis; assay type: functional, cell-based; details: dose 10-20 µmol/L; method in brief: as §2
A549 [12] = test: […] in human A549 cells assessed as induction of LC3-II accumulation at 10 to 20 umol/L measured after 24 hrs by Western blot analysis; assay type: functional, cell-based; details: dose 10-20 µmol/L; method in brief: as §2
MDA-MB-231 [13] = test: Induction of autophagy in human MDA-MB-231 cells assessed as change in total LAMP2 expression at 20 umol/L measured after 24 hrs in presence of bafilomycin A1 by Western blot analysis; assay type: toxicity, cell-based; details: mda-mb-231, 24 h, 20 µM, dose 20 µmol/L
[14] = target: Histone-lysine N-methyltransferase EZH2 (Homo sapiens) (UniProt Q15910); test: Inhibition of EZH2 in human MDA-MB-231 cells assessed as reduction in H3K27-me3 level at 20 umol/L incubated for 72 hrs by Western blot analysis; assay type: cell-based; details: dose 20.0 µmol/L
MDA-MB-231 [15] = test: Cytotoxicity against human MDA-MB-231 cells assessed as cell viability at 5 umol/L after 72 hrs by MTT analysis relative to control; assay type: functional; details: MDA-MB-231, 72 h, dose 5 µmol/L, read-out: Activity; method in brief: as §1
[16] = target: Histone-lysine N-methyltransferase EZH2 (Homo sapiens) (UniProt Q15910); test: Inhibition of EZH2 in human A549 cells assessed as reduction in H3K27-me3 level at 20 umol/L incubated for 72 hrs by Western blot analysis; assay type: cell-based; details: dose 20.0 µmol/L
MDA-MB-231 [17] = test: Induction of apoptosis in human MDA-MB-231 cells assessed as induction of cleavage of PARP at 10 to 20 umol/L incubated for 72 hrs by Western blot analysis; assay type: functional, cell-based; details: dose 10-20 µmol/L
HepG2 [18] = test: […] in human HepG2 cells assessed as induction of LC3-II accumulation at 10 to 20 umol/L measured after 24 hrs in presence of bafilomycin A1 by Western blot analysis; assay type: functional, cell-based; details: dose 10-20 µmol/L; method in brief: as §2
MDA-MB-231 [19] = test: Induction of apoptosis in human MDA-MB-231 cells assessed as induction of cleavage of caspase-3 at 10 to 20 umol/L incubated for 72 hrs by Western blot analysis; assay type: functional, cell-based; details: dose 10-20 µmol/L
MDA-MB-231 [20] = test: […] in human MDA-MB-231 cells assessed as induction of LC3-II accumulation at 1 umol/L for 48 hrs by Western blot analysis; assay type: functional, cell-based; details: dose 1.0 µmol/L

Chain of Histone-lysine N-methyltransferase EZH2 (Homo sapiens) (Q15910 whole entry, looked up): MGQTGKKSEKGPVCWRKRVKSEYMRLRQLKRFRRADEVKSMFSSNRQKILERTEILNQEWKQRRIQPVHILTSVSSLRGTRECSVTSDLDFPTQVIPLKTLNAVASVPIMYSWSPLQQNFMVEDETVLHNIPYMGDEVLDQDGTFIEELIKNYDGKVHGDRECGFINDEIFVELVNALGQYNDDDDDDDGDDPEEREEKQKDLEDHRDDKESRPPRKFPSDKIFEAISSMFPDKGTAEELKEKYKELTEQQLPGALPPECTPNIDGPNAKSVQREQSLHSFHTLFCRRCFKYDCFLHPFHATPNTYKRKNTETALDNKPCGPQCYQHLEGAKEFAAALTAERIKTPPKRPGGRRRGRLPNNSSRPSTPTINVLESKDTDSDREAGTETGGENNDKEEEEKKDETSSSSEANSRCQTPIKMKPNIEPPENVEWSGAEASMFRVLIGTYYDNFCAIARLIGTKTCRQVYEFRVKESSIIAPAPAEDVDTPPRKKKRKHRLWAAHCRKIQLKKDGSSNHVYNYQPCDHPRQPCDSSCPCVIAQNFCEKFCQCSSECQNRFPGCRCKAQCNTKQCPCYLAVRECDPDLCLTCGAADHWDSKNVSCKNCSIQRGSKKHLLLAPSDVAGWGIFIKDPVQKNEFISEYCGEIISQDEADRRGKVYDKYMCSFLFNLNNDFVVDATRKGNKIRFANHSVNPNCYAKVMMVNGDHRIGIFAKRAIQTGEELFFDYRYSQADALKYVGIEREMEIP

SMILES	Activity (MDA-MB-231 [1])	Activity (HepG2 [2])	Activity (MDA-MB-231 [3])	Activity (HepG2 [4])	Activity (MDA-MB-231 [5])	Activity (HepG2 [6])	inhibition [7]	Activity (MDA-MB-231 [8])	Activity (HepG2 [9])	Activity (HepG2 [10])	Activity (A549 [11])	Activity (A549 [12])	Activity (MDA-MB-231 [13])	inhibition [14]	viability at 5 µM (MDA-MB-231 [15])	inhibition [16]	Activity (MDA-MB-231 [17])	Activity (HepG2 [18])	Activity (MDA-MB-231 [19])	Activity (MDA-MB-231 [20])
Nc1nccc2c1ncn2[C@@H]1C=C(CO)[C@@H](O)[C@H]1O	Active	Active	inactive	inactive	inactive	inactive	Active	Non-Toxic	Active	inactive	inactive	inactive	Non-Toxic	Active	67%	Active	Active	inactive	inactive	–
CC(=O)O[C@H]1C(=O)[C@@]2(C)[C@H]([C@H](OC(=O)c3ccccc3)[C@]3(O)C[C@H](OC(=O)[C@H](O)[C@@H](NC(=O)c4ccccc4)c4ccccc4)C(C)=C1C3(C)C)[C@]1(OC(C)=O)CO[C@@H]1C[C@@H]2O	–	–	–	–	–	–	–	–	–	–	–	–	–	–	–	–	–	–	–	Active
